According to ChEMBL document CHEMBL3272063, “Potential antitumor agents. 13. 4-Methyl-5-amino-1-formylisoquinoline thiosemicarbazone” (J Med Chem, 1976):
Active and inactive are the calls of the source. No cut-off for these calls is given here.

Legend:
[1] = Antitumor activity against mouse S180A cells allografted in CD-1 mouse assessed as average survival at maximum effective dose administered qd for 6 days (reference value: 12.6 +/- 0.6 days); format: functional
[2] = Antitumor activity against mouse S180A cells allografted in CD-1 mouse assessed as average survival at maximum effective dose administered qd for 6 days relative to control; format: functional
[3] = Antitumor activity against mouse S180A cells allografted in CD-1 mouse assessed as dose required for maximum increase in mouse survival administered qd for 6 days; format: functional
[4] = test system: Mus musculus; test: Toxicity in CD-1 mouse allografted with mouse S180A cells assessed as change in body weight at maximum effective dose administered qd for 6 days (reference value: 18.2%); format: organism-based; conditions: 144 h
[5] = organism: Rattus norvegicus; test: Inhibition of ribonucleoside-diphosphate reductase in rat hepatoma cells relative to 5-hydroxy-2-formylpyridine thiosemicarbazone; format: cell-based
[6] = organism: Rattus norvegicus; test: Inhibition of ribonucleoside-diphosphate reductase in rat hepatoma cells relative to 4-(m-amino)phenyl-2-formylpyridine thiosemicarbazone; format: cell-based
[7] = test system: S180A; test: Antitumor activity against mouse S180A cells allografted in CD-1 mouse assessed as increase in mouse survival administered qd for 6 days; format: functional, cell-based
Method in brief: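 Adult female CD-1 mice given Sarcoma 180 ascites cells taken from a donor mouse carrying a 7-day tumor. Drug dosed once daily for six consecutive days, starting 24 h after implantation, across 5-100 mg/kg/day. Read-out is average survival time, with mice alive at 50 days counted as 50-day survivors. %T/C = treated/control × 100. Value reported at the maximum effective daily dose.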

Structure (SMILES): N/C(S)=N/N=C/c1ccc(O)cn1
- Survival [1]: 30.4 days
- T/C [2]: 241%
- Activity [3]: 60 mg/kg
- Activity [4]: -3.3%

Structure (SMILES): Cc1cnc(/C=N/NC(N)=S)c2cccc(N)c12
- Survival [1]: 38.2 days
- T/C [2]: 303%
- fold change (FC) [5]: 60
- Activity [3]: 10 mg/kg
- Activity [4]: -4.8%
- fold change (FC) [6]: 2

Structure (SMILES): Cc1cnc(/C=N/NC(N)=S)c2cccc([N+](=O)[O-])c12
- Activity [7]: inactive

Structure (SMILES): NC(=S)N/N=C/c1nccc2c(N)cccc12
- Survival [1]: 37.3 days
- T/C [2]: 296%
- Activity [3]: 40 mg/kg
- Activity [4]: -8.5%

Structure (SMILES): NC(=S)N/N=C/c1nccc2ccccc12
- Survival [1]: 39.2 days
- T/C [2]: 311%
- Activity [3]: 40 mg/kg
- Activity [4]: -5.1%
